Compound activity (PubChem)
In the library only some 2.9% were active in any assay of this set; here they are far more common.
SENP1 inh – human SENP1 catalytic domain inhibitors, primary screen, biochemical, FRET, uHTS | recombinant SENP1 catalytic domain, CyPet-SUMO1-YPet FRET cleavage | inhibition, % at 10 µM | 360,000 tested, 0.21% active | AID 624204, 2012;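 active means inhibition at least 30% at 10 µM, raw YFP signal under a set limit, fluorescence ratio 0.5 to 1.5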;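 further: 0% = enzyme with DMSO and 100% = no enzyme wells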
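Assay system – human recombinant His6-tagged SENP1 catalytic domain enzyme · Input – SENP1 enzyme, 20 pM final · Buffer or medium – Tris pH 8 buffer plus EDTA, NaCl, BME, BSA, NP40, catalase · Schedule – 50 min reaction at room temperature · Technique – FRET read of cyan and yellow fluorescence · Control set – no-enzyme wells low, DMSO-plus-enzyme wells high control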
SENP8 block-1 – SENP8 protease inhibitors, primary screen, biochemical, luminescence. Sentrin-specific protease 8 (Homo sapiens), Q96LD8. purified SENP8, Z-RLRGG-aminoluciferin cleavage. inhibition, % at 10 µM. 330,000 tested, 1.2% active. AID 2540, 2010; in the data active means inhibition above about 50%
Target sequence (Q96LD8 whole entry, looked up): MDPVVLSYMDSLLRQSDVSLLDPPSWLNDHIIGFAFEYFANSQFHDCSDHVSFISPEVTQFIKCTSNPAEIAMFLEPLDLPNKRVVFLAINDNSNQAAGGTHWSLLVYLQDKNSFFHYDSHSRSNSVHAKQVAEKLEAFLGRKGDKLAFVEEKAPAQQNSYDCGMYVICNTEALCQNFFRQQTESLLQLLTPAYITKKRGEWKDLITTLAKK
SENP6 inh – SENP6 protease inhibitors, primary screen, biochemical, luminescence, uHTS; Sentrin-specific protease 6 (Homo sapiens), Q9GZR1; Recombinant SENP6 catalytic domain, aminoluciferin luminescence; inhibition, % at 10 µM; 330,000 tested, 1.8% active;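 active means inhibition above about 50% at the single tested dose, limit read from the data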;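 further: plate controls were DMSO wells with enzyme for no effect and DMSO wells lacking enzyme for full effect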
Target sequence (Q9GZR1 628-1112 limits assumed): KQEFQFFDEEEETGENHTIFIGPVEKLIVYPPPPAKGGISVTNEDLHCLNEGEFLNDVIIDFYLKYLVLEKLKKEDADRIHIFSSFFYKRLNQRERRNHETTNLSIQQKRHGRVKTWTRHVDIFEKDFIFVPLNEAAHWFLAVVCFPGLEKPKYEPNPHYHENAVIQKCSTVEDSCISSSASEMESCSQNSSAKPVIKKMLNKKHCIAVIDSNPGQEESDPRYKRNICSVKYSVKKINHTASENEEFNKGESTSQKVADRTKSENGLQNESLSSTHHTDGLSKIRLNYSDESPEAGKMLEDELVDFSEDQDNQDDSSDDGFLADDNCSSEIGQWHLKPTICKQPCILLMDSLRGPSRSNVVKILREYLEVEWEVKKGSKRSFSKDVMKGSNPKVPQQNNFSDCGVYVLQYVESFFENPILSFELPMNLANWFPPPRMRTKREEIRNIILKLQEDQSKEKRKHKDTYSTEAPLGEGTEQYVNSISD
HSP90 refold inh – HSP90 inhibitors, primary screen, cell lysate, luminescence | Rabbit reticulocyte lysate, luciferase refolding luminescence, 3 h | inhibition, % at 5.6 µM | Heat shock protein HSP 90 (rabbit reticulocyte lysate; luciferase refolding) | 290,000 tested, 0.91% active;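 active means inhibition above the screen-wide mean plus 3 SD, computed separately per campaign, cut at about 16% in these data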;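 further: 0% = DMSO wells and 100% = 60 µM geldanamycin wells; inhibitors lower the luminescence because luciferase stays unfolded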
SENP8 block-2 – human SENP8 protease inhibitors, primary screen, biochemical, fluorescence, Nedd8 protein substrate, uHTS. AID 602440, 2012. Sentrin-specific protease 8 (Homo sapiens), Q96LD8. recombinant SENP8. inhibition, % at 20 µM. 360,000 tested, 0.64% active; in the data active means inhibition mostly above about 40%, no sharp cut-off; inactive means mostly below about 27%
SENP7 block – SENP7 protease inhibitors, primary screen, biochemical, luminescence, uHTS; Sentrin-specific protease 7 (Homo sapiens), Q9BQF6; recombinant SENP7, Z-RLRGG-aminoluciferin luminescence, 40 min; inhibition, % at 5 µM; 330,000 tested, 1.5% active; AID 434973, 2010;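 active means inhibition above about 50% at the single test dose, limit read from the data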;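 further: plate controls were DMSO with enzyme for no effect and no enzyme buffer wells for full effect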
SENP8 conf-1 – SENP8 protease inhibitors, retest, confirmation, biochemical, luminescence, single concentration | shares compounds with SENP7 block | Recombinant SENP8, Z-RLRGG-aminoluciferin luminescence, 60 min | inhibition, % at 12.5 µM | 6,200 tested, 40% active | AID 488912, 2010;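 active means mean inhibition across replicates above about 50%, limit read from the data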
SENP6 confirm – SENP6 protease inhibitors, confirmation, biochemical, luminescence, single concentration | recombinant SENP6, Z-RLRGG-aminoluciferin luminescence | AID 488915, 2010 | shares compounds with SENP7 block | inhibition, % at 12.5 µM | 6,200 tested, 58% active
SENP7 confirm – SENP7 protease inhibitors, retest, confirmation, biochemical, luminescence, single concentration; inhibition, % at 12.5 µM; AID 488917, 2010; 6,200 tested, 69% active; shares compounds with SENP7 block; recombinant SENP7, Z-RLRGG-aminoluciferin luminescence, 40 min
Casp3 select – caspase-3 protease inhibitors, confirmation, selectivity assay for SENP inhibitor project, biochemical, single concentration; purified caspase-3, Z-DEVD-aminoluciferin luminescence, 60 min; inhibition, % at 12.5 µM; shares compounds with SENP7 block; 6,200 tested, 60% active; AID 488918, 2010;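 active means mean inhibition above about 50%, limit read from the data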;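 further: plate controls were enzyme with DMSO for no effect and wells without caspase-3 for full effect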
SENP luc ctr – luminescence interference (SENP counter-screen); Pre-incubated SENP8/Z-RLRGG-aminoluciferin, luciferase luminescence interference; inhibition, % at 12.5 µM; 6,200 tested, 39% active; shares compounds with SENP7 block; AID 488919;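 active means mean inhibition above about 50% when retested at one dose, limit read from the data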;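 further: plate controls were DMSO wells with completed reaction for no effect and substrate without enzyme for full effect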
SENP8 conf-2 – human SENP8 protease inhibitors, confirmation, biochemical, Nedd8 protein substrate, single concentration; shares compounds with SENP8 block-2; purified SENP8, Nedd8-AMC/pro-Nedd8 cleavage fluorescence, 30 min; inhibition, % at 25 µM; 1,400 tested, 15% active; AID 624319, 2012; in the data active means inhibition mostly above about 39%, no sharp cut-off; inactive means mostly below about 34%
* hit, by the source's call.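 How the source made its calls, unless noted: active means mean inhibition above about 50% in the one-dose retest (limit read from the data); inactive means the rest.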

Results for CC(=O)Nc1ccc(S(=O)(=O)NCCC(=O)N2CCC(Cc3ccccc3)CC2)cc1 ?
SENP1 inh: 1.6; SENP8 block-1: -9.7; SENP6 inh: -0.8; SENP8 block-2: 2.4; SENP7 block: -7.0

What do the screens show for `CCCN1CCN(S(=O)(=O)c2c(C)[nH]c(C)c2C(=O)N2CCCCC2)CC1`?
SENP1 inh: -0.5; SENP8 block-1: -1.6; SENP6 inh: 1.1; HSP90 refold inh: -4.1; SENP8 block-2: -4.5; SENP7 block: 0.9

What do the screens show for `O=C1c2ccccc2-c2nc3ccccc3nc21`?
SENP1 inh: 6.4; SENP8 block-1: 16.7; SENP6 inh: 50.9*; HSP90 refold inh: -0.6; SENP8 block-2: 46.9*; SENP7 block: 38.2; SENP8 conf-1: 37.4; SENP6 confirm: 53.3*; SENP7 confirm: 48.9; Casp3 select: 63.5*; SENP luc ctr: 16.1; SENP8 conf-2: 89.2*

How did Cc1c(Cl)cccc1N=Cc1ccc([N+](=O)[O-])s1 do in these assays?
SENP1 inh: 1.9; SENP8 block-1: 54.5*; SENP6 inh: 50.7*; HSP90 refold inh: 0.2; SENP8 block-2: 68.2*; SENP7 block: 35.3; SENP8 conf-1: 7.8; SENP6 confirm: 16.8; SENP7 confirm: 12.5; Casp3 select: 0.5; SENP luc ctr: -1.3; SENP8 conf-2: 20.7

How did O=C(/C=C/c1ccccc1F)c1cccc([N+](=O)[O-])c1 do in these assays?
SENP1 inh: 0.8; SENP8 block-1: 1.9; SENP6 inh: -8.4; HSP90 refold inh: -2.4; SENP8 block-2: 33.9; SENP7 block: 4.3

Results for CC(NC(=O)c1ccc(C(C)(C)C)cc1)C(c1cccs1)N1CCOCC1 (stereo not drawn) ?
SENP1 inh: 0.6; SENP8 block-1: 3.5; SENP6 inh: -2.4; HSP90 refold inh: -0.8; SENP8 block-2: 4.7; SENP7 block: 0.9

Results for CN(C)c1cc(Cl)c2nonc2c1N ?
SENP1 inh: 4.7; SENP8 block-1: 95.8*; SENP6 inh: 94.8*; HSP90 refold inh: 4.7; SENP8 block-2: 88.6*; SENP7 block: 91.2*; SENP8 conf-1: 14.7; SENP6 confirm: 32.7; SENP7 confirm: 5.2; Casp3 select: -3.7; SENP luc ctr: -5.8; SENP8 conf-2: 55.9*

How did O=C(NNc1cc(N2CCCC2)nc(N2CCCC2)n1)c1ccc([N+](=O)[O-])cc1 do in these assays?
SENP1 inh: -14.4; SENP8 block-1: 74.6*; SENP6 inh: 91.4*; HSP90 refold inh: -1.3; SENP8 block-2: 76.7*; SENP7 block: 91.6*; SENP8 conf-1: 18.3; SENP6 confirm: 61.4*; SENP7 confirm: 21.5; Casp3 select: -0.6; SENP luc ctr: -2.2; SENP8 conf-2: 75.0*

Results for COc1ccc(CNC(=O)Nc2ccc(C)cc2)cc1 ?
SENP1 inh: 3.3; SENP8 block-1: -7.3; SENP6 inh: -31.0; HSP90 refold inh: -1.6; SENP8 block-2: 15.4; SENP7 block: -7.0

Results for COc1ccc2nc3ccccc3nc2c1N ?
SENP1 inh: 4.5; SENP8 block-1: 52.7*; SENP6 inh: 86.9*; HSP90 refold inh: 12.7; SENP8 block-2: 78.1*; SENP7 block: 21.6; SENP8 conf-1: -2.9; SENP6 confirm: 37.0; SENP7 confirm: 74.6*; Casp3 select: 73.0*; SENP luc ctr: 47.0; SENP8 conf-2: 14.0

How did CC1=CC(=O)C(Sc2ccc(C)cc2)=CC1=O do in these assays?
SENP1 inh: 1.4; SENP8 block-2: 22.0

How did COc1ccccc1N1C(C)=CC(=C(C#N)c2nc3ccccc3s2)C=C1C do in these assays?
SENP1 inh: -29.9; SENP8 block-1: 3.4; SENP6 inh: 61.1*; HSP90 refold inh: -0.7; SENP8 block-2: 66.8*; SENP7 block: 3.6; SENP8 conf-1: 16.4; SENP6 confirm: 21.3; SENP7 confirm: 17.1; Casp3 select: 9.8; SENP luc ctr: 7.1; SENP8 conf-2: 41.0

How did O=C(NCCc1ccc(Cl)cc1)c1ccc(Br)s1 do in these assays?
SENP1 inh: -3.6; SENP8 block-1: -12.9; SENP6 inh: -19.1; HSP90 refold inh: -2.3; SENP8 block-2: 2.4; SENP7 block: -7.9

How did O=C(CCc1ccccc1)c1c(O)cc(O)cc1O do in these assays?
SENP1 inh: 1.6; SENP8 block-1: 51.7*; SENP6 inh: 62.8*; SENP8 block-2: 48.1*; SENP7 block: -7.4; SENP8 conf-1: 64.9*; SENP6 confirm: 60.3*; SENP7 confirm: 76.8*; Casp3 select: 18.6; SENP luc ctr: 67.0*; SENP8 conf-2: 27.8

How did Oc1ccc(N=Cc2ccc(OCc3ccccc3)cc2)cc1 do in these assays?
SENP1 inh: 6.4; SENP8 block-1: 56.6*; SENP6 inh: 90.5*; HSP90 refold inh: -0.3; SENP8 block-2: 66.5*; SENP7 block: 42.5; SENP8 conf-1: -2.7; SENP6 confirm: 56.8*; SENP7 confirm: 67.7*; Casp3 select: 49.5; SENP luc ctr: 7.1; SENP8 conf-2: -9.1
